Experimental data from ChEMBL document CHEMBL3992493, “New approach of delivering cytotoxic drugs towards CAIX expressing cells: A concept of dual-target drugs” (Eur J Med Chem, 2017).
Calls of active or inactive are those of the source. The rule behind the calls is not given here.

How the values were obtained:
Carbonic anhydrase 1 = Carbonic anhydrase 1 (Homo sapiens, UniProt P00915); assay: Binding affinity to recombinant human carbonic anhydrase 1 after 15 mins by stopped-flow CO2 hydration assay
Carbonic anhydrase 1, sequence (P00915 whole entry): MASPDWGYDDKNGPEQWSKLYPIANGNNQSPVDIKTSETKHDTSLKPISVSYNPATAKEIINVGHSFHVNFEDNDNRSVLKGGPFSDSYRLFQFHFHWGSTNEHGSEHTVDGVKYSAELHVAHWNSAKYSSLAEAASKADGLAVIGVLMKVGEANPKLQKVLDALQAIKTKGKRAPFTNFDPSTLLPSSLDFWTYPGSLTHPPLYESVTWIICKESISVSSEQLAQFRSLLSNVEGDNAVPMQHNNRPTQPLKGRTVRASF

Carbonic anhydrase 2 = Carbonic anhydrase 2 (Homo sapiens, UniProt P00918); assay: Binding affinity to recombinant human carbonic anhydrase 2 after 15 mins by stopped-flow CO2 hydration assay
Carbonic anhydrase 9 = Carbonic anhydrase 9 (Homo sapiens, UniProt Q16790); assay: Binding affinity to recombinant human carbonic anhydrase 9 after 15 mins by stopped-flow CO2 hydration assay
Carbonic anhydrase 12 = Carbonic anhydrase 12 (Homo sapiens, UniProt O43570); assay: Binding affinity to recombinant human carbonic anhydrase 12 after 15 mins by stopped-flow CO2 hydration assay
Carbonic anhydrase 12, sequence (O43570 whole entry): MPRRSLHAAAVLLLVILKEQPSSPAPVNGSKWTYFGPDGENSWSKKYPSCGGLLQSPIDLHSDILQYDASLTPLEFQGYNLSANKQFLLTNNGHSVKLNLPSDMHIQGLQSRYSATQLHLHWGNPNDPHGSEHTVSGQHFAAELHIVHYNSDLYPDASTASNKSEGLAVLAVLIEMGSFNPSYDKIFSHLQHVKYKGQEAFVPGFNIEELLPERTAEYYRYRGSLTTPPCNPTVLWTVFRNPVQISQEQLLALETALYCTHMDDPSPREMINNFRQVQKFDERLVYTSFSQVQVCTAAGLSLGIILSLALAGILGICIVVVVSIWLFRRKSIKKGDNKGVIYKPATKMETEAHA

MDCK [1] = assay: Cytotoxicity against carbonic anhydrase 9 knockdown MDCK cells assessed as reduction in cell viability preincubated for 2 hrs followed by 72 hrs incubation under normoxic condition by Alamar blue assay; type: cell-based; details: Canis lupus familiaris
MDCK [2] = assay: Cytotoxicity against MDCK cells expressing carbonic anhydrase 9 assessed as reduction in cell viability preincubated for 2 hrs followed by 72 hrs incubation under normoxic condition by Alamar blue assay; type: functional, cell-based; details: Canis lupus familiaris
How it was run: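 CAIX-overexpressing or scrambled-vector MDCK cells in DMEM/10% FBS, attached overnight, held 24 h at 21% O2/5% CO2. Drug added (0.5% DMSO vehicle) for 2 h, washed off, then 72 h further normoxic growth. Viability measured by 2 h alamarBlue conversion under normoxia.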

MDCK [3] = assay: Cytotoxicity against carbonic anhydrase 9 knockdown MDCK cells assessed as reduction in cell viability after 2 hrs under hypoxic condition by Alamar blue assay; type: cell-based; details: Canis lupus familiaris
How it was run: (§1)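 MDCK cells transfected with human CAIX (CAIX+) or scrambled control vector (CAIX−), in DMEM/10% FBS, seeded and attached overnight. Medium replaced with pre-equilibrated hypoxic DMEM (0.2% O2, 5% CO2) for 24 h. Compounds in DMSO (0.5%) added for 2 h, then washed off. Cells regrown 72 h in normoxia. Viability read by alamarBlue conversion for 2 h under normoxia.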

MDCK [4] = assay: Cytotoxicity against MDCK cells expressing carbonic anhydrase 9 assessed as reduction in cell viability after 2 hrs under hypoxic condition by Alamar blue assay; type: functional, cell-based; details: Canis lupus familiaris; how it was run: as §1
MDCK [5] = assay: Cytotoxicity against carbonic anhydrase 9 knockdown MDCK cells assessed as reduction in cell viability after 72 hrs under normoxic condition by Alamar blue assay; type: cell-based; details: Canis lupus familiaris
MDCK [6] = assay: Cytotoxicity against MDCK cells expressing carbonic anhydrase 9 assessed as reduction in cell viability after 72 hrs under normoxic condition by Alamar blue assay; type: functional, cell-based; details: Canis lupus familiaris
MDCK [7] = assay: Cytotoxicity against carbonic anhydrase 9 knockdown MDCK cells assessed as reduction in cell viability after 72 hrs under hypoxic condition by Alamar blue assay; type: cell-based; details: Canis lupus familiaris
MDCK [8] = assay: Cytotoxicity against MDCK cells expressing carbonic anhydrase 9 assessed as reduction in cell viability after 72 hrs under hypoxic condition by Alamar blue assay; type: functional, cell-based; details: Canis lupus familiaris
HCT-116 = assay: Effect on mitochondrial respiration in human HCT116 cells expressing carbonic anhydrase 9 assessed as reduction in oxygen consumption rate at 0.5 mM […]; type: functional, cell-based
MDCK [9] = assay: Cytotoxicity against MDCK cells expressing carbonic anhydrase 9 assessed as reduction in cell viability at 50 nM pretreated for 1 hr followed by 2 Gy irradiation under normoxic condition by Alamar blue assay; type: functional, cell-based; details: Canis lupus familiaris
How it was run: (§2)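 ATR inhibitor plus radiation: MDCK CAIX+/CAIX− cells were preconditioned 24 h under normoxia (21% O2) or anoxia (≤0.02% O2). Compound in 0.5% DMSO was added 1 h before X-irradiation, 2 Gy normoxic or 4 Gy anoxic. Total compound exposure was 72 h, then washout and 72 h normoxic regrowth. Readout was 2 h alamarBlue conversion, as relative viability.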

MDCK [10] = assay: Cytotoxicity against carbonic anhydrase 9 knockdown MDCK cells assessed as reduction in cell viability at 50 nM pretreated for 1 hr followed by 4 Gy irradiation under anoxic condition by Alamar blue assay; type: cell-based, Canis lupus familiaris; details: dog, 0.05 µM; how it was run: as §2
MDCK [11] = assay: Cytotoxicity against MDCK cells expressing carbonic anhydrase 9 assessed as reduction in cell viability at 50 nM pretreated for 1 hr followed by 4 Gy irradiation under anoxic condition by Alamar blue assay; type: functional, cell-based; details: Canis lupus familiaris; how it was run: as §2
MDCK [12] = assay: Cytotoxicity against carbonic anhydrase 9 knockdown MDCK cells assessed as reduction in cell viability at 50 nM pretreated for 72 hrs followed by 72 hrs incubation under normoxic condition by Alamar blue assay; type: cell-based, Canis lupus familiaris; details: dog, 0.05 µM
How it was run: (§3)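 ATR inhibitor without irradiation: MDCK CAIX+ or scrambled-control CAIX− cells were preconditioned 24 h at ≤0.02% O2 (anoxia) or 21% O2. Compound was added in 0.5% DMSO for 72 h, then washed off. Cells regrew 72 h under normoxia, followed by 2 h alamarBlue conversion. Viability is relative to control.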

MDCK [13] = assay: Cytotoxicity against MDCK cells expressing carbonic anhydrase 9 assessed as reduction in cell viability at 50 nM pretreated for 72 hrs followed by 72 hrs incubation under normoxic condition by Alamar blue assay; type: functional, cell-based; details: Canis lupus familiaris; how it was run: as §3
MDCK [14] = assay: Cytotoxicity against carbonic anhydrase 9 knockdown MDCK cells assessed as reduction in cell viability at 50 nM after 72 hrs under anoxic condition by Alamar blue assay; type: cell-based, Canis lupus familiaris; details: dog, 0.05 µM; how it was run: as §3
MDCK [15] = assay: Cytotoxicity against MDCK cells expressing carbonic anhydrase 9 assessed as reduction in cell viability at 50 nM after 72 hrs under anoxic condition by Alamar blue assay; type: functional, cell-based; details: Canis lupus familiaris; how it was run: as §3
MDCK [16] = assay: Cytotoxicity against carbonic anhydrase 9 knockdown MDCK cells assessed as reduction in cell viability incubated for 24 hrs measured after 7 days under normoxic condition by methylene blue staining based clonogenic survival assay; design: species or system Canis lupus familiaris; details: dog
How it was run: (§4)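 Clonogenic assay: confluent, high-density MDCK CAIX+/CAIX− cells were exposed to drug for 24 h at 0.2% or 21% O2. Cells were then trypsinized and reseeded in triplicate at known numbers. Colonies grew 7 days and were fixed/stained with 0.4% methylene blue in 70% ethanol. Surviving fraction was normalized to 0.5% DMSO vehicle; three independent biological repeats.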

MDCK [17] = assay: Cytotoxicity against MDCK cells expressing carbonic anhydrase 9 assessed as reduction in cell viability incubated for 24 hrs measured after 7 days under normoxic condition by methylene blue staining based clonogenic survival assay; type: functional; details: Canis lupus familiaris; how it was run: as §4
MDCK [18] = assay: Cytotoxicity against carbonic anhydrase 9 knockdown MDCK cells assessed as reduction in cell viability incubated for 24 hrs measured after 7 days under hypoxic condition by methylene blue staining based clonogenic survival assay; design: species or system Canis lupus familiaris; details: dog; how it was run: as §4
MDCK [19] = assay: Cytotoxicity against MDCK cells expressing carbonic anhydrase 9 assessed as reduction in cell viability incubated for 24 hrs measured after 7 days under hypoxic condition by methylene blue staining based clonogenic survival assay; type: functional; details: Canis lupus familiaris; how it was run: as §4

Ki (Carbonic anhydrase 1) [µM]	Ki (Carbonic anhydrase 2) [µM]	Ki (Carbonic anhydrase 9) [µM]	Ki (Carbonic anhydrase 12) [µM]	Compound	IC50 (MDCK [1]) [µM]	IC50 (MDCK [2]) [µM]	IC50 (MDCK [3]) [µM]	IC50 (MDCK [4]) [µM]	IC50 (MDCK [5]) [µM]	IC50 (MDCK [6]) [µM]	IC50 (MDCK [7]) [µM]	IC50 (MDCK [8]) [µM]	further results
> 50	> 50	> 50	> 50	Cn1nnc2c(C(N)=O)ncn2c1=O [TEMOZOLOMIDE]	–	–	–	–	775	> 1000	1000	> 1000	Activity (MDCK [16]): Toxic; Activity (MDCK [17]): Active; Activity (MDCK [18]): Toxic; Activity (MDCK [19]): Active
–	–	0.271	–	Cn1nnc2c(C(=O)NCc3ccc(S(N)(=O)=O)cc3)ncn2c1=O	–	–	–	–	> 1000	> 1000	> 1000	> 1000	–
–	–	0.307	–	NS(=O)(=O)c1ccc(CCNc2n[n+]([O-])c3cc4c(cc3[n+]2[O-])CCC4)cc1	> 300	> 300	> 300	> 300	–	–	–	–	–

The next lines start with the compound.

Compound	Ki (Carbonic anhydrase 1) [µM]	Ki (Carbonic anhydrase 2) [µM]	Ki (Carbonic anhydrase 9) [µM]	Ki (Carbonic anhydrase 12) [µM]	IC50 (MDCK [1]) [µM]	IC50 (MDCK [2]) [µM]	IC50 (MDCK [3]) [µM]	IC50 (MDCK [4]) [µM]	IC50 (MDCK [5]) [µM]	IC50 (MDCK [6]) [µM]	IC50 (MDCK [7]) [µM]	IC50 (MDCK [8]) [µM]	further results
NS(=O)(=O)c1ccc(CCNC(=O)OCCCCc2ccc(N(CCCl)CCCl)cc2)cc1	5.67	0.504	3.85	13.6	89	99	81	100	–	–	–	–	–
Cn1nnc2c(C(=O)Nc3nnc(S(N)(=O)=O)s3)ncn2c1=O	–	–	0.176	–	–	–	–	–	> 1000	> 1000	> 1000	> 1000	–
N=C(N)NC(=N)NCCc1ccccc1	–	–	–	–	–	–	–	–	–	–	–	–	Activity (HCT-116): Active
CNCc1ccc(-c2cc(-c3nc(-c4ccc(S(=O)(=O)C(C)C)cc4)cnc3NS(N)(=O)=O)on2)cc1	> 50	> 50	> 50	> 50	–	–	–	–	–	–	–	–	Activity (MDCK [9]): inactive; Activity (MDCK [10]): Non-Toxic; Activity (MDCK [11]): inactive; Activity (MDCK [12]): Toxic; Activity (MDCK [13]): Active; Activity (MDCK [14]): Toxic; Activity (MDCK [15]): Active
NS(=O)(=O)c1ccc(NC(=O)OCCCCc2ccc(N(CCCl)CCCl)cc2)cc1	5.58	0.553	2.74	9.38	8	56	8	62	–	–	–	–	–
Nc1n[n+]([O-])c2ccccc2[n+]1[O-] [TIRAPAZAMINE]	> 50	> 50	> 50	> 50	> 300	> 300	< 50	95	–	–	–	–	–
